Source: ChEMBL document CHEMBL3525912, “Sulfation of 4-hydroxy toremifene: individual variability, isoform specificity, and contribution to toremifene pharmacogenomics” (Drug Metab Dispos, 2012)

What was measured:
[1] = Retention time of the compound; type: physicochemical
In short: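 Symmetry C18 column (4.6 × 150 mm) run at 1.0 mL/min. Gradient: 2 mM TBAHS with 30% acetonitrile for 35 min, 45% acetonitrile for 15 min, then 30% for 20 min. 100 µl injection, flow scintillation detection.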

Liver cytosol [2] = assay: Drug metabolism in human liver cytosol assessed as 4-(4-chloro-1-(4-(2-(dimethylamino)ethoxy)phenyl)-2-phenylbut-1-enyl)phenyl hydrogen sulfate formation after 15 mins by HPLC analysis in presence of 20 uM PAPS and 0.1 to 10 uM SULT1A1 inhibitor DCNP; type: ADME; settings: 0.25 h
In short: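 Pooled human liver cytosol sulfating 4-OH-TOR with 20 µM PAPS, pH 6.2, plus 0.1–10 µM (final) ethanol-dissolved inhibitor. After 15 min the reaction was stopped with acetonitrile:acetic acid (96:4) and sulfate quantified by radio-HPLC. IC50 calculated. Three separate determinations.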

[3] = Drug metabolism in human liver cytosol assessed as SULT1A1 3'UTR GTA/GTA copy number-2-mediated 4-(4-chloro-1-(4-(2-(dimethylamino)ethoxy)phenyl)-2-phenylbut-1-enyl)phenyl hydrogen sulfate formation by HPLC analysis; type: ADME, tissue-based
In short: (§1)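 Liver cytosols from individual donors (100 µg protein) with 100 µM 4-OH-TOR, 20 µM [35S]PAPS, 50 mM potassium phosphate pH 6.2, 15 min at 37 °C. Sulfate measured by C18 radio-HPLC. SULT1A1 copy number by TaqMan qPCR against RNaseP, quadruplicate samples. Genotype–activity relation analysed by ANOVA. Triplicate incubations.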

[4] = Drug metabolism in human liver cytosol assessed as SULT1A1 3'UTR ACG/GTA copy number-2-mediated 4-(4-chloro-1-(4-(2-(dimethylamino)ethoxy)phenyl)-2-phenylbut-1-enyl)phenyl hydrogen sulfate formation by HPLC analysis; type: ADME, tissue-based; in short: as §1
[5] = Drug metabolism in human liver cytosol assessed as SULT1A1 copy number-3-mediated 4-(4-chloro-1-(4-(2-(dimethylamino)ethoxy)phenyl)-2-phenylbut-1-enyl)phenyl hydrogen sulfate formation by HPLC analysis; type: ADME, tissue-based; in short: as §1
Liver cytosol [6] = assay: Drug metabolism in human liver cytosol assessed as 4-(4-chloro-1-(4-(2-(dimethylamino)ethoxy)phenyl)-2-phenylbut-1-enyl)phenyl hydrogen sulfate formation measured per mg of protein after 15 mins by Michaelis-Menten equation in presence of 20 uM PAPS; type: ADME; settings: 0.25 h
In short: (§2)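 Human liver cytosol (protein by Bradford) incubated with 4-OH-TOR (0.1–30 µM for kinetics), 20 µM [35S]PAPS, 50 mM potassium phosphate pH 6.2, final DMSO <0.1%, 15 min at 37 °C. Stopped with acetonitrile:acetic acid (96:4). Sulfate measured by radio-HPLC, background taken from a substrate-free vehicle control. Triplicate incubations.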

Liver cytosol [7] = assay: Drug metabolism in human liver cytosol assessed as 4-(4-chloro-1-(4-(2-(dimethylamino)ethoxy)phenyl)-2-phenylbut-1-enyl)phenyl hydrogen sulfate formation after 15 mins by Michaelis-Menten equation in presence of 20 uM PAPS; type: ADME; settings: 0.25 h, read-out: Km(app); in short: as §2
[8] = Drug metabolism in human liver cytosol assessed as SULT1A1*1/2 single nucleotide polymorphism-mediated 4-(4-chloro-1-(4-(2-(dimethylamino)ethoxy)phenyl)-2-phenylbut-1-enyl)phenyl hydrogen sulfate formation by HPLC analysis; type: ADME, tissue-based; in short: as §1
[9] = Drug metabolism in human liver cytosol assessed as SULT1A1 copy number-2-mediated 4-(4-chloro-1-(4-(2-(dimethylamino)ethoxy)phenyl)-2-phenylbut-1-enyl)phenyl hydrogen sulfate formation by HPLC analysis; type: ADME, tissue-based; in short: as §1
Liver cytosol [10] = assay: Drug metabolism in human liver cytosol assessed as 4-(4-chloro-1-(4-(2-(dimethylamino)ethoxy)phenyl)-2-phenylbut-1-enyl)phenyl hydrogen sulfate formation measured per mg of protein treated with 0.1 to 30 after 15 mins by HPLC analysis; type: ADME, tissue-based; settings: 0.25 h; in short: as §2
[11] = Drug metabolism in human liver cytosol assessed as SULT1A1 copy number-1-mediated 4-(4-chloro-1-(4-(2-(dimethylamino)ethoxy)phenyl)-2-phenylbut-1-enyl)phenyl hydrogen sulfate formation by HPLC analysis; type: ADME, tissue-based; in short: as §1
[12] = Drug metabolism in human liver cytosol assessed as SULT1A1 3'UTR ACG/GTA copy number-3-mediated 4-(4-chloro-1-(4-(2-(dimethylamino)ethoxy)phenyl)-2-phenylbut-1-enyl)phenyl hydrogen sulfate formation by HPLC analysis; type: ADME, tissue-based; in short: as §1
[13] = Drug metabolism in human liver cytosol assessed as SULT1A1 3'UTR ACG/ACG copy number-3-mediated 4-(4-chloro-1-(4-(2-(dimethylamino)ethoxy)phenyl)-2-phenylbut-1-enyl)phenyl hydrogen sulfate formation by HPLC analysis; type: ADME, tissue-based; in short: as §1
[14] = Drug metabolism in human liver cytosol assessed as SULT1A1 3'UTR ACG/ACG copy number-2 -mediated 4-(4-chloro-1-(4-(2-(dimethylamino)ethoxy)phenyl)-2-phenylbut-1-enyl)phenyl hydrogen sulfate formation by HPLC analysis; type: ADME, tissue-based; in short: as §1
[15] = Drug level in human liver cytosol assessed as SULT1A1 3'UTR ACG/GTA copy number-2-mediated compound formation treated with 4-OH-toremifene by HPLC analysis; type: ADME, tissue-based; in short: as §1
[16] = Drug level in human liver cytosol assessed as SULT1A1 copy number-1-mediated compound formation treated with 4-OH-TOR by HPLC analysis; type: ADME, tissue-based; in short: as §1
[17] = Drug level in human liver cytosol assessed as SULT1A1*1/2 single nucleotide polymorphism-mediated compound formation treated with 4-OH-TOR by HPLC analysis; type: ADME, tissue-based; in short: as §1
[18] = Drug level in human liver cytosol assessed as SULT1A1 copy number-3--mediated compound formation treated with 4-OH-TOR by HPLC analysis; type: ADME, tissue-based; in short: as §1
[19] = Drug level in human liver cytosol assessed as SULT1A1 3'UTR ACG/ACG copy number-2-mediated compound formation treated with 4-OH-toremifene by HPLC analysis; type: ADME, tissue-based; in short: as §1
[20] = Drug level in human liver cytosol assessed as SULT1A1 3'UTR ACG/GTA copy number-3-mediated compound formation treated with 4-OH-toremifene by HPLC analysis; type: ADME, tissue-based; in short: as §1
[21] = Drug level in human liver cytosol assessed as SULT1A1 3'UTR GTA/GTA copy number-2-mediated compound formation treated with 4-OH-toremifene by HPLC analysis; type: ADME, tissue-based; in short: as §1
[22] = Drug level in human liver cytosol assessed as SULT1A1 3'UTR ACG/ACG copy number-3-mediated compound formation treated with 4-OH-toremifene by HPLC analysis; type: ADME, tissue-based; in short: as §1
[23] = Drug level in human liver cytosol assessed as SULT1A1 copy number-2--mediated compound formation treated with 4-OH-TOR by HPLC analysis; type: ADME, tissue-based; in short: as §1

## CN(C)CCOc1ccc(/C(=C(/CCCl)c2ccccc2)c2ccc(O)cc2)cc1 [4-HYDROXYTORMIFENE]
[1]
  Retention_time: 45.2 min
Liver cytosol [2]
  Drug metabolism: metabolite_not_detected
[3]
  Drug metabolism: metabolite_detected
[4]
  Drug metabolism: metabolite_detected
[5]
  Drug metabolism: metabolite_detected
Liver cytosol [6]
  Vmax: 1.4 nmol/min/mg
Liver cytosol [7]
  Km: 3.5 µM
[8]
  Drug metabolism: metabolite_detected
[9]
  Drug metabolism: metabolite_detected
Liver cytosol [10]
  Drug metabolism: 0.0003 nmol/min
[11]
  Drug metabolism: metabolite_detected
[12]
  Drug metabolism: metabolite_detected
[13]
  Drug metabolism: metabolite_detected
[14]
  Drug metabolism: metabolite_detected

## CN(C)CCOc1ccc(/C(=C(/CCCl)c2ccccc2)c2ccc(OS(=O)(=O)O)cc2)cc1
[15]
  Drug metabolism: metabolite_detected
[1]
  Retention_time: 12.1 min
[16]
  Drug metabolism: metabolite_detected
[17]
  Drug metabolism: metabolite_detected
[18]
  Drug metabolism: metabolite_detected
[19]
  Drug metabolism: metabolite_detected
[20]
  Drug metabolism: metabolite_detected
[21]
  Drug metabolism: metabolite_detected
[22]
  Drug metabolism: metabolite_detected
[23]
  Drug metabolism: metabolite_detected
